# RBBP9 inh: human RBBP9 hydrolase inhibition. inhibition, % at 7.94 µM. 220,000 compounds, 0.2% hits. recombinant RBBP9, FP-Rh probe fluorescence polarization. O75884;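 active means inhibition above the campaign mean of all tested compounds plus 3 SD, cut at about 14% in these data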;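 further: plate controls were DMSO wells with RBBP9 for no effect and wells lacking RBBP9 protein for full effect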
#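 Test system – recombinant human RBBP9 · Input – RBBP9 2.5 µM in dispensing solution, pre-mixing · Medium – Tris buffer pH 8.0, NaCl, Pluronic · Schedule – preincubation 30 min plus labeling 45 min at 25 °C · Measured by – fluorescence polarization · Measure – % inhibition · Controls – DMSO and no-protein wells · Replicates – one well per compound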
# GSTO1 counter: counter-screen for RBBP9 inhibitors: inhibitors of human GSTO1; 300,000 compounds, 1.1% hits; inhibition, % at 5.96 µM; P78417; recombinant GSTO1, activity-based probe fluorescence polarization; AID 1974;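 active means inhibition above the campaign mean inhibition plus 3 SD, cut at about 35% in these data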;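 further: 0% = GSTO1-1 with DMSO and 100% = wells lacking GSTO1-1 enzyme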
# PRMT1 FP inh: inhibitors of human PRMT1; recombinant PRMT1, activity-based probe fluorescence polarization; inhibition, % at 2.79 µM; AID 652257; Q99873; 370,000 compounds, 1.3% hits;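 active means inhibition above about 21% made by adding two undisclosed values, limit read from the data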
# PAD4 FP inh: inhibitors of human PAD4 | AID 485272 | inhibition, % at 6.36 µM | 330,000 compounds, 0.41% hits | recombinant PAD4, RCA probe fluorescence polarization | Q9UM07;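 active means percent inhibition above a cutoff equal to the mean of all tested compounds plus 3 SD, cut at about 15% in these data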;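 further: 0% = PAD4 with RCA probe and DMSO and 100% = probe without PAD4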
# Target sequence (Q9UM07 whole entry, looked up): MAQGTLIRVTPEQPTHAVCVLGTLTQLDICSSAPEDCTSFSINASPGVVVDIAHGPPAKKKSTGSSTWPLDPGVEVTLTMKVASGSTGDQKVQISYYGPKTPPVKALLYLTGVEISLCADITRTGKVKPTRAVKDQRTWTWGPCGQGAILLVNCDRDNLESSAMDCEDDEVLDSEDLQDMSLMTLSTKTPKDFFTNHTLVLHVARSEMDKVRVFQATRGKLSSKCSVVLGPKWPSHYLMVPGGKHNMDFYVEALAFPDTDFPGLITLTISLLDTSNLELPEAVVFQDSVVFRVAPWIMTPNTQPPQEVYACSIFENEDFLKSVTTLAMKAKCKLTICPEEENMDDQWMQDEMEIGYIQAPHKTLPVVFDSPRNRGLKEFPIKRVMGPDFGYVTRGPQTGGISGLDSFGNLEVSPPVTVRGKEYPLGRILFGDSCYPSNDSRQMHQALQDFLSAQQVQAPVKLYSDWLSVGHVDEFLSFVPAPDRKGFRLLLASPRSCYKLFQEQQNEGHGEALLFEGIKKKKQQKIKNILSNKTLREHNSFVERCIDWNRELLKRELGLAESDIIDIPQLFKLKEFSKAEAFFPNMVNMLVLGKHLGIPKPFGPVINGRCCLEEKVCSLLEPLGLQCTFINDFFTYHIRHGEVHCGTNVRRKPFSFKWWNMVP
# PME-1 primary: PME-1 (human) inhibition; Q9Y570; recombinant PME-1, FP-Rh probe fluorescence polarization; inhibition, % at 5.9 µM; 320,000 compounds, 0.53% hits; AID 2130;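 active means inhibition above the campaign mean of all compounds plus 3 SD, cut at about 26% in these data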;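 further: competitive labeling of PME-1 active site by serine hydrolase directed probe; 0% = PME-1 with DMSO and 100% = wells lacking PME-1 enzyme; inhibitors block probe labeling so polarization falls and inhibition rises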
# Fam108B inh: blocks mouse Fam108B hydrolase in RBBP9 counter-screen | inhibition, % at 9.51 µM | 300,000 compounds, 0.33% hits | recombinant Fam108B, FP-Rh probe fluorescence polarization;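 active means inhibition above the screen mean inhibition plus 3 SD, computed separately per campaign, cut at about 18% in these data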;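 further: inhibitors lower polarization as less probe binds the enzyme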
# PRMT1 confirm: confirmation of human PRMT1 inhibitors | 3,300 compounds, 42% hits | recombinant His-PRMT1, activity-based probe fluorescence polarization | AID 687036 | inhibition, % at 2.79 µM | shares compounds with PRMT1 FP inh;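 active means mean inhibition across replicates above the hit cutoff derived for the earlier primary screen, cut at about 22% in these data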
# The depositor's hits bear a star; nt = not tested or not shown. An excerpt weighted towards active compounds, which were near 2.3% of everything screened.
SMILES,RBBP9 inh,GSTO1 counter,PRMT1 FP inh,PAD4 FP inh,PME-1 primary,Fam108B inh,PRMT1 confirm
NC(c1ccccc1)c1csc(Nc2cc(Oc3ccccc3)ncn2)n1 (stereo not drawn),nt,nt,-2,nt,nt,nt,nt
CCOc1ccccc1NC(=O)c1c(NC(=O)CCC(=O)O)sc2c1CCCCC2,-14,nt,25*,nt,nt,nt,-4
Cc1cc(C)n2nc(SCC(=O)Nc3ccccc3F)nc2n1,nt,nt,3,-2,2,nt,nt
CC(C)N1CC(O)=C(c2ccccc2)C1=N,-7,8,-1,-2,0,1,nt
CCc1nnc(NC(=O)CSc2nnc(Cc3cccn3C)n2C)s1,6,8,1,-2,-3,-2,nt
N#CC1=C(N)C(C#N)(C#N)[C@H](c2ccncc2)[C@H]2CN(C(=O)OCc3ccccc3)CC=C12,-10,17,16,-1,16,5,nt
O=C(COC(=O)c1c2c(nc3ccccc13)/C(=C\c1ccco1)CC2)NC1CCCC1,nt,nt,28*,nt,nt,nt,17
Cc1ccc(N2C(=O)CC(Sc3ncccc3C(=O)O)C2=O)cc1 (stereo not drawn),5,4,1,-2,2,-4,nt
CC(C)Oc1ccc(F)cc1-c1cc(C(=O)NCc2cc(C(F)(F)F)cc(C(F)(F)F)c2)[nH]n1,nt,nt,-3,nt,nt,nt,nt
O=S(=O)(Nc1nc(-c2ccco2)c(-c2ccco2)s1)c1ccc(F)cc1F,nt,nt,45*,nt,nt,nt,20
Cc1cc(Cl)cc(Cl)c1OCCOCCN(C)C,-5,21,-2,5,-4,4,nt
Cc1ccc(OCC(=O)N/N=C2\CCOc3c(C)cccc32)cc1,-10,-2,-5,4,4,-2,nt
Cc1nc(CS(=O)(=O)c2ccccc2)cc(N2CCN(c3ccccc3F)CC2)n1,-7,1,0,1,-4,-4,nt
O=C(CC(c1ccco1)S(=O)(=O)c1ccccc1)c1ccc(F)cc1 (stereo not drawn),-3,10,28*,-3,-1,-4,22*
Oc1ccc(/C=N/n2cc(-c3ccccc3)[nH]c2=S)cc1,-8,-16,44*,-4,5,4,24*
Cc1ccc(S(=O)(=O)NN2C(=O)/C(=C/c3cccnc3)SC2=S)cc1,nt,9,31*,7,8,1,13
O=C(O)c1ccc(-n2cccc2/C=C2/NC(=O)N(c3cccc(Cl)c3)C2=O)cc1,1,nt,29*,nt,nt,nt,5
Cc1cc(C)c(Nc2n[nH]c(=S)s2)cc1C,nt,nt,47*,nt,nt,nt,23*
O=C(NCCCCc1ccccc1)c1cccc([N+](=O)[O-])c1,-4,5,-1,1,3,-1,nt
CCOc1ccc(/C=C2\CCC(C3CCCC3)C2=O)cc1 (stereo not drawn),nt,0,9,-2,-3,0,nt
CCCCNC(=S)N(CCN(CC)CC)Cc1cc2cc3c(cc2[nH]c1=O)OCCO3,nt,0,-7,12,-5,-8,nt
Cc1cc(C)nc(SCCN2CCCCC2)n1,nt,-2,26*,2,2,1,21
CC(=O)Nc1ccc(SC(Sc2ccc(NC(C)=O)cc2)c2ccccc2)cc1,nt,nt,29*,nt,nt,nt,22*
COc1ccc(N2C(=O)CC(N3CCC(c4nc5ccccc5[nH]4)CC3)C2=O)cc1 (stereo not drawn),-9,7,54*,1,-1,5,-5
Cc1ccc(NCCC(=O)c2cccc([N+](=O)[O-])c2)cc1,-1,1,33*,1,-1,-1,54*
SMILES,RBBP9 inh,GSTO1 counter,PRMT1 FP inh,PAD4 FP inh,PME-1 primary,Fam108B inh,PRMT1 confirm
CCOC(=O)c1sc2nc(-c3ccco3)c3c(c2c1N)CC(C)(C)OC3,nt,11,41*,-11,5,0,43*
COc1ccc(Nc2ccccc2N)cc1,-5,-67,14,-59,-32,-24,nt
Nc1cccn2c(-c3ccc(Cl)cc3)cnc12,0,2,42*,-22,-5,7,-1
Cc1cc(C(=O)COc2cccnc2[N+](=O)[O-])c(C)n1Cc1cccs1,-8,13,29*,-3,0,4,-1
CN(Cc1ccccc1C#N)S(=O)(=O)c1cccs1,nt,-1,-2,1,4,-1,nt
COc1ccc(CCNC2=C(Cl)C(=O)N(CCc3ccccc3)C2=O)cc1OC,1,7,2,3,-2,-2,nt
C=CCn1c(O)c(C2=c3ccccc3=NC2=O)c2ccccc21,nt,10,42*,-6,-6,3,45*
COc1ccc(N2C(=O)CC(Sc3ccccc3C(=O)O)C2=O)c([N+](=O)[O-])c1 (stereo not drawn),-7,8,100*,13,-4,-1,55*
CCCCOc1ccc(C(=O)Nc2ccc(S(=O)(=O)Nc3onc(C)c3C)cc2)cc1,nt,5,0,-6,5,1,nt
COc1cc(/C=C2\S/C(=N/S(=O)(=O)c3ccc(C)cc3)NC2=O)c([N+](=O)[O-])cc1OC,-14,28,27*,-14,-2,0,2
Cc1ccc(/C=c2\sc3n(c2=O)CN(c2cccc(Br)c2)CN=3)o1,-2,-1,34*,2,-2,4,4
COc1ccc2ccccc2c1C(=O)/C=C\c1ccoc1,-8,13,33*,1,-2,-1,7
CCCCCSc1nncc(=O)[nH]1,-3,0,1,-7,2,-7,nt
CCOc1ccc2nc3sc(C(=O)N4CCOCC4)c(N)c3cc2c1,2,-3,28*,-2,6,6,3
Cc1ccc(S(=O)(=O)/N=C2/NC(=O)/C(=C\c3ccco3)S2)cc1,-8,-33,28*,-10,-6,1,6
CN(C)c1nc(N/N=C/c2c[nH]c3ccccc23)nc(N2CCOCC2)n1,1,3,1,0,-5,-4,nt
O=C(CCl)N1c2ccccc2Oc2ccc3ccccc3c21,nt,nt,60*,nt,nt,nt,40*
FC(F)(F)c1ccccc1Cc1c(-c2ccco2)nc2ccc(Cl)cn12,nt,nt,35*,nt,nt,nt,16
CCOC(=O)C1=C(C)N=c2s/c(=C/c3cccc([N+](=O)[O-])c3O)c(=O)n2C1c1cc(OC)c(OC)c(OC)c1 (stereo not drawn),nt,7,44*,-1,-11,-5,40*
O=C(Oc1c(CN2CCOCC2)cc(Cl)c2cccnc12)c1ccccc1Br,5,18,5,0,4,-1,nt
COCc1ccc(C(=O)N2CCCC(C(=O)c3cc(F)ccc3F)C2)s1 (stereo not drawn),-6,9,-1,4,4,9,nt
Nc1nc2ccc(S(=O)(=O)N3CCCCC3)cc2s1,3,17,30*,1,3,-2,73*

# Assay outcomes as filed in PubChem.
